Measured values taken from ChEMBL document CHEMBL3616446, “Structure activity optimization of 6H-pyrrolo[2,3-e][1,2,4]triazolo[4,3-a]pyrazines as Jak1 kinase inhibitors” (Bioorg Med Chem Lett, 2015).

Experiments:
UT7 = assay: Selectivity ratio for inhibition of JAK2 in human UT7 cells to inhibition of JAK1 in human TF1 cells; format: cell-based
In short: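 Cell-based pSTAT read-outs. Jak1: IL-6-stimulated pSTAT3 in TF-1 cells. Jak2: Epo-stimulated pSTAT5 in UT-7 cells. Full-length endogenous Jak at cellular ATP levels. Run in 96-well format, some in 384-well. Ratio = Jak2 cellular value / Jak1 cellular value.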

[1] = Metabolic stability in Sprague-Dawley rat microsomes assessed as compound remaining at 1 uM measured at 25 mins; format: ADME, Microsome; conditions: read-out: Stability
In short: (§1)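 Microsomes at 0.25 mg protein with 1 mM NADPH and 1 µM compound, incubated 25 min at 37 °C; % parent remaining at 25 min. Rat: pooled male SD microsomes. Human: pooled male/female microsomes.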

[2] = Metabolic stability in human microsomes assessed as compound remaining at 1 uM measured at 25 mins; format: ADME, Microsome; conditions: read-out: Stability; in short: as §1
[3] = Plasma clearance in Sprague-Dawley rat at 5 mg/kg, iv; format: ADME, organism-based
[4] = AUC (0 to infinity) in Sprague-Dawley rat at 10 mg/kg, po; format: ADME, organism-based; set-up: dose 10 mg/kg, time infinity, route oral; conditions: in vivo
[5] = Cmax in Sprague-Dawley rat at 10 mg/kg, po; format: ADME, organism-based; set-up: dose 10 mg/kg, route oral; conditions: in vivo
[6] = Oral bioavailability in Sprague-Dawley rat at 10 mg/kg; format: ADME, organism-based; conditions: in vivo
Rattus norvegicus = assay: Antiinflammatory activity in Lewis rat assessed as inhibition of concanavalin A-induced IFNgamma production administered 30 mins prior to concanavalin A challenge measured at 4 hrs by ELISA; format: functional; set-up: concentration or dose not given beside the values

SMILES | remaining at 25 min, 1 µM [1] [%] | remaining at 25 min, 1 µM [2] [%] | clearance [3] [L/h/kg] | AUC(0-inf) [4] [µg·h/mL] | Cmax [5] [µg/mL] | bioavailability [6] [%] | Selectivity ratio (UT7) | inhibition (INH) (Rattus norvegicus) [%]
O=S(=O)(N[C@H]1CC[C@@H](c2nnc3cnc4[nH]ccc4n23)C1)c1cccc(Cl)c1 | 6 | 8 |  |  |  |  | 54 | 
O=S(=O)(N[C@H]1CC[C@@H](c2nnc3cnc4[nH]ccc4n23)C1)C1CCCC1 | 68 | 90 |  |  |  |  | 100 | 
O=S(=O)(N[C@H]1CC[C@@H](c2nnc3cnc4[nH]ccc4n23)C1)C1CCCCC1 |  |  |  |  |  |  | > 75 | 
CCCS(=O)(=O)N[C@H]1CC[C@@H](c2nnc3cnc4[nH]ccc4n23)C1 |  |  |  |  |  |  | > 20 | 
CS(=O)(=O)N[C@H]1CC[C@@H](c2nnc3cnc4[nH]ccc4n23)C1 |  |  |  |  |  |  | 34 | 
O=S(=O)(N[C@H]1CC[C@H](c2nnc3cnc4[nH]ccc4n32)CC1)C1CC1 |  |  |  |  |  |  | > 20 | 
O=S(=O)(N[C@H]1CCC[C@@H](c2nnc3cnc4[nH]ccc4n23)C1)C1CC1 (racemic) |  |  |  | 0.05 | 0.01 |  | 9 | 0
O=S(=O)(N[C@@H]1CCC[C@@H](c2nnc3cnc4[nH]ccc4n23)C1)C1CC1 (racemic) |  |  |  |  |  |  | > 10 | 

Further lines, with some results ahead:

remaining at 25 min, 1 µM [1] [%] | remaining at 25 min, 1 µM [2] [%] | clearance [3] [L/h/kg] | AUC(0-inf) [4] [µg·h/mL] | Cmax [5] [µg/mL] | bioavailability [6] [%] | SMILES | Selectivity ratio (UT7) | inhibition (INH) (Rattus norvegicus) [%]
80 | 85 | 2.5 | 0.86 | 0.31 | 32 | O=S(=O)(N[C@H]1CC[C@@H](c2nnc3cnc4[nH]ccc4n23)C1)C1CCC1 | 227 | 40
61 | 35 |  |  |  |  | COc1ccc(S(=O)(=O)N[C@H]2CC[C@@H](c3nnc4cnc5[nH]ccc5n34)C2)cc1 | 26 | 
 |  | 3.1 | 0.41 | 0.06 | 13 | O=S(=O)(N[C@]12CC[C@](c3nnc4cnc5[nH]ccc5n43)(CC1)CC2)C1CC1 | 225 | 31
31 | 42 |  |  |  |  | O=S(=O)(N[C@H]1CC[C@@H](c2nnc3cnc4[nH]ccc4n23)C1)c1ccccc1 | 34 | 
100 |  |  |  |  |  | CCS(=O)(=O)N[C@H]1CC[C@@H](c2nnc3cnc4[nH]ccc4n23)C1 | 101 | 
 |  |  | 0.28 | 0.17 |  | c1cc2c(ncc3nnc(C4CCCCC4)n32)[nH]1 |  | 
98 | 100 | 2.9 | 1.1 | 0.23 | 29 | O=S(=O)(N[C@H]1CC[C@@H](c2nnc3cnc4[nH]ccc4n23)C1)C1CC1 | 17 | 55
